Data as given in ChEMBL document CHEMBL1833943, “Synthesis and structure-activity relationships of varied ether linker analogues of the antitubercular drug (6S)-2-nitro-6-{[4-(trifluoromethoxy)benzyl]oxy}-6,7-dihydro-5h-imidazo[2,1-b][1,3]oxazine (PA-824)” (J Med Chem, 2011).
Values after ≈ are worked out from the molar mass of the structure shown.

How the values were obtained:
[1] = system: Mycobacterium tuberculosis; test: Antituberculosis activity against Mycobacterium tuberculosis H37Rv under aerobic conditions by microplate alamar blue assay; format: functional
[2] = system: Mycobacterium tuberculosis; test: Antituberculosis activity against Mycobacterium tuberculosis H37Rv under anaerobic conditions by fluorescence based low-oxygen-recovery assay; format: functional
[3] = Aqueous solubility of the compound in water at pH 7 by HPLC analysis; format: physicochemical
Outline: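 Solubility measured in water at pH 7 and 20 °C, quantified by HPLC.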

SMILES	MIC [1]	MIC [2]	solubility [3]
O=[N+]([O-])c1cn2c(n1)OC[C@@H](OCC#Cc1ccc(-c3ccc(C(F)(F)F)cc3)cc1)C2	0.22 µM (≈ 0.0975 µg/mL)	0.86 µM (≈ 0.381 µg/mL)	
O=[N+]([O-])c1cn2c(n1)OC[C@@H](Oc1ccc(C(F)(F)F)cn1)C2	2.9 µM (≈ 0.958 µg/mL)	16 µM (≈ 5.28 µg/mL)	
O=[N+]([O-])c1cn2c(n1)OC[C@@H](OCCCc1ccc(OCc3ccccc3)cc1)C2	0.5 µM (≈ 0.205 µg/mL)	3.7 µM (≈ 1.51 µg/mL)	3.8 µg/mL (≈ 9.28 µM)
O=[N+]([O-])c1cn2c(n1)OC[C@@H](OCCOc1ccc(OCc3ccccc3)cc1)C2	0.085 µM (≈ 0.035 µg/mL)	5.5 µM (≈ 2.26 µg/mL)	1.7 µg/mL (≈ 4.13 µM)
O=[N+]([O-])c1cn2c(n1)OC[C@@H](OCCCc1ccc(-c3ccc(F)cc3)cc1)C2	0.045 µM (≈ 0.0179 µg/mL)	0.92 µM (≈ 0.366 µg/mL)	
O=[N+]([O-])c1cn2c(n1)OC[C@@H](OCCCc1ccc(-c3ccc(C(F)(F)F)nc3)cc1)C2	0.07 µM (≈ 0.0314 µg/mL)	1.9 µM (≈ 0.852 µg/mL)	
O=[N+]([O-])c1cn2c(n1)OC[C@@H](OCCCc1ccc(-c3ccc(C(F)(F)F)cn3)cc1)C2	0.055 µM (≈ 0.0247 µg/mL)	3 µM (≈ 1.35 µg/mL)	
O=[N+]([O-])c1cn2c(n1)OC[C@@H](OCCOc1ccc(-c3ccc(F)cc3)cc1)C2	0.04 µM (≈ 0.016 µg/mL)	3.4 µM (≈ 1.36 µg/mL)	
O=[N+]([O-])c1cn2c(n1)OC[C@@H](OCCOc1ccc(-c3ccc(C(F)(F)F)cc3)cc1)C2	0.04 µM (≈ 0.018 µg/mL)	104 µM (≈ 46.7 µg/mL)	
O=[N+]([O-])c1cn2c(n1)OC[C@@H](OCCOc1ccc(-c3ccc(C(F)(F)F)nc3)cc1)C2	0.025 µM (≈ 0.0113 µg/mL)	4.1 µM (≈ 1.85 µg/mL)	
O=[N+]([O-])c1cn2c(n1)OC[C@@H](OCCOc1ccc(-c3ccc(F)cc3)cn1)C2	0.02 µM (≈ 0.00801 µg/mL)	2.4 µM (≈ 0.961 µg/mL)	
O=[N+]([O-])c1cn2c(n1)OC[C@@H](OCCOc1ccc(-c3ccc(C(F)(F)F)cc3)cn1)C2	0.02 µM (≈ 0.00901 µg/mL)	3 µM (≈ 1.35 µg/mL)	
O=[N+]([O-])c1cn2c(n1)OC[C@@H](OCCOc1ccc(-c3ccc(C(F)(F)F)nc3)cn1)C2	0.22 µM (≈ 0.0993 µg/mL)	10 µM (≈ 4.51 µg/mL)	
O=[N+]([O-])c1cn2c(n1)OC[C@@H](OCCOc1ncc(-c3ccc(F)cc3)cn1)C2	0.13 µM (≈ 0.0522 µg/mL)	13 µM (≈ 5.22 µg/mL)	
O=[N+]([O-])c1cn2c(n1)OC[C@@H](OCCOc1ncc(-c3ccc(C(F)(F)F)cc3)cn1)C2	0.12 µM (≈ 0.0542 µg/mL)	5.4 µM (≈ 2.44 µg/mL)	
O=[N+]([O-])c1cn2c(n1)OC[C@@H](OCCOc1ncc(-c3ccc(C(F)(F)F)nc3)cn1)C2	0.63 µM (≈ 0.285 µg/mL)	56 µM (≈ 25.3 µg/mL)	
O=[N+]([O-])c1cn2c(n1)OC[C@@H](OC/C=C/c1ccc(-c3ccc(F)cc3)cc1)C2	0.09 µM (≈ 0.0356 µg/mL)	3.1 µM (≈ 1.23 µg/mL)	

SMILES	MIC [1]	MIC [2]	solubility [3]
O=[N+]([O-])c1cn2c(n1)OC[C@@H](OC/C=C/c1ccc(-c3ccc(C(F)(F)F)cc3)cc1)C2	0.045 µM (≈ 0.02 µg/mL)	43 µM (≈ 19.2 µg/mL)	
O=[N+]([O-])c1cn2c(n1)OC[C@@H](OC/C=C/c1ccc(-c3ccc(C(F)(F)F)nc3)cc1)C2	0.02 µM (≈ 0.00893 µg/mL)	15 µM (≈ 6.7 µg/mL)	
O=[N+]([O-])c1cn2c(n1)OC[C@@H](OC/C=C/c1ccc(-c3ccc(OC(F)F)cc3)cc1)C2	0.08 µM (≈ 0.0355 µg/mL)	4.3 µM (≈ 1.91 µg/mL)	
O=[N+]([O-])c1cn2c(n1)OC[C@@H](OCC#Cc1ccc(-c3ccc(F)cc3)cc1)C2	0.035 µM (≈ 0.0138 µg/mL)	2.7 µM (≈ 1.06 µg/mL)	
O=[N+]([O-])c1cn2c(n1)OC[C@@H](OCC#Cc1ccc(-c3ccc(OC(F)F)cc3)cc1)C2	0.14 µM (≈ 0.0618 µg/mL)	1.8 µM (≈ 0.795 µg/mL)	
O=[N+]([O-])c1cn2c(n1)OC[C@@H](OCC#Cc1cccc(-c3ccc(F)cc3)c1)C2	0.04 µM (≈ 0.0157 µg/mL)	0.88 µM (≈ 0.346 µg/mL)	
O=[N+]([O-])c1cn2c(n1)OC[C@@H](OCC#Cc1cccc(-c3ccc(C(F)(F)F)cc3)c1)C2	0.27 µM (≈ 0.12 µg/mL)	1.3 µM (≈ 0.576 µg/mL)	
O=[N+]([O-])c1cn2c(n1)OC[C@@H](OCC#Cc1cccc(-c3ccc(C(F)(F)F)nc3)c1)C2	0.12 µM (≈ 0.0533 µg/mL)	0.96 µM (≈ 0.427 µg/mL)	
O=[N+]([O-])c1cn2c(n1)OC[C@@H](OCC#Cc1cccc(-c3ccc(OC(F)F)cc3)c1)C2	0.09 µM (≈ 0.0397 µg/mL)	1.4 µM (≈ 0.618 µg/mL)	
O=[N+]([O-])c1cn2c(n1)OC[C@@H](OCC#Cc1ccc(-c3ccc(F)cc3)cn1)C2	0.05 µM (≈ 0.0197 µg/mL)	0.85 µM (≈ 0.335 µg/mL)	
O=[N+]([O-])c1cn2c(n1)OC[C@@H](OCC#Cc1ccc(-c3ccc(C(F)(F)F)cc3)cn1)C2	0.02 µM (≈ 0.00889 µg/mL)	0.75 µM (≈ 0.333 µg/mL)	
O=[N+]([O-])c1cn2c(n1)OC[C@@H](OCC#Cc1ccc(-c3ccc(C(F)(F)F)nc3)cn1)C2	0.44 µM (≈ 0.196 µg/mL)	6.6 µM (≈ 2.94 µg/mL)	
O=[N+]([O-])c1cn2c(n1)OC[C@@H](OCC#Cc1ccc(-c3ccc(OC(F)F)cc3)cn1)C2	0.025 µM (≈ 0.0111 µg/mL)	0.44 µM (≈ 0.195 µg/mL)	
O=[N+]([O-])c1cn2c(n1)OC[C@@H](OCC#Cc1ccc(-c3ccc(F)cc3)nc1)C2	0.05 µM (≈ 0.0197 µg/mL)	1 µM (≈ 0.394 µg/mL)	
O=[N+]([O-])c1cn2c(n1)OC[C@@H](OCC#Cc1ccc(-c3ccc(C(F)(F)F)cc3)nc1)C2	0.07 µM (≈ 0.0311 µg/mL)	0.58 µM (≈ 0.258 µg/mL)	
O=[N+]([O-])c1cn2c(n1)OC[C@@H](OCC#Cc1ccc(-c3ccc(C(F)(F)F)nc3)nc1)C2	0.12 µM (≈ 0.0534 µg/mL)	3.7 µM (≈ 1.65 µg/mL)	
O=[N+]([O-])c1cn2c(n1)OC[C@@H](OCC#Cc1ccc(-c3ccc(OC(F)F)cc3)nc1)C2	0.08 µM (≈ 0.0354 µg/mL)	0.61 µM (≈ 0.27 µg/mL)	
